pIC50: −log10 of the molar value. Calls of active or inactive are those of the source. The calls are words filed in the database; no cut-off is given here.
What was measured:
LNCaP = test: Antiproliferative activity against human LNCAP cells after 72 hrs by MTT assay; type: functional, cell-based
Summary of the method: (§1)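 Exponentially growing cells, 4×10^3/well, attached 24 h, then medium replaced with fresh medium holding graded compound concentrations for 72 h. MTT (5 mg/mL stock) added for 4 h, formazan dissolved in DMSO, absorbance at 570 nm; IC50 calculated from dose-response data.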

MGC-803 = test: Antiproliferative activity against human MGC803 cells after 72 hrs by MTT assay; type: functional, cell-based; conditions: MGC-803, 72 h; summary of the method: as §1
ECa-109 cell line = test: Antiproliferative activity against human EC109 cells after 72 hrs by MTT assay; type: functional, cell-based; conditions: ECa-109, 72 h; summary of the method: as §1
GES1 = test: Antiproliferative activity against human GES-1 cells after 72 hrs by MTT assay; type: cell-based; conditions: GES1, 72 h; summary of the method: as §1
PC-3 [1] = test: Antiproliferative activity against human PC3 cells after 72 hrs by MTT assay; type: functional, cell-based; conditions: PC-3, 72 h; summary of the method: as §1
PC-3 [2] = test: Cell cycle arrest in human PC3 cells assessed as accumulation of cells at G2 phase at 0.5 uM after 48 hrs by RNase/propidium iodide staining-based flow cytometric analysis (reference value: 7.17%); type: functional
PC-3 [3] = test: Induction of apoptosis in human PC3 cells assessed as viable cells at 1 uM after 48 hrs by AnnexinV-FITC/propidium iodide staining-based flow cytometric analysis (reference value: 99.1%); type: functional; conditions: PC-3, 48 h, read-out: Activity
PC-3 [4] = test: Induction of apoptosis in human PC3 cells assessed as late apoptotic cells at 2 uM after 48 hrs by AnnexinV-FITC/propidium iodide staining-based flow cytometric analysis (reference value: 0.1%); type: functional
PC-3 [5] = test: Induction of apoptosis in human PC3 cells assessed as necrotic cells at 1 uM after 48 hrs by AnnexinV-FITC/propidium iodide staining-based flow cytometric analysis (reference value: 0.5%); type: functional
PC-3 [6] = test: Cell cycle arrest in human PC3 cells assessed as accumulation of cells at S phase at 2 uM after 48 hrs by RNase/propidium iodide staining-based flow cytometric analysis (reference value: 30.89%); type: functional
PC-3 [7] = test: Induction of apoptosis in human PC3 cells assessed as increase in caspase-3 activation after 48 hrs by Western blot analysis; type: functional, cell-based
Summary of the method: (§2)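 PC-3 cells treated 48 h with compound at several concentrations, lysed in NP-40/SDS/deoxycholate buffer with PMSF. Equal lysate amounts resolved by SDS-PAGE, transferred to nitrocellulose, blocked in 5% milk 2 h, primary antibody overnight at 4 °C, HRP secondary, ECL detection; GAPDH as loading control.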

PC-3 [8] = test: Anti-invasive activity in human PC3 cells after 48 hrs by matrigel-coated transwell assay; type: functional, cell-based
PC-3 [9] = test: Antimigratory activity in human PC3 cells assessed as decrease in N-Cadherin at 0.5 to 2 uM after 48 hrs by Western blot analysis; type: functional, cell-based; summary of the method: as §2
PC-3 [10] = test: Inhibition of colony formation in human PC3 cells at 0.5 to 2 uM after 7 days by crystal violet staining-based assay; type: functional, cell-based
Summary of the method: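 About 2000 PC-3 cells/well seeded, after 24 h medium replaced with compound-containing medium for 7 days. Colonies PBS-washed, fixed in 4% paraformaldehyde 30 min, crystal violet stained 30 min, destained with PBS before evaluation. Repeated three times.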

PC-3 [11] = test: Induction of apoptosis in human PC3 cells assessed as necrotic cells at 0.5 uM after 48 hrs by AnnexinV-FITC/propidium iodide staining-based flow cytometric analysis (reference value: 0.5%); type: functional
PC-3 [12] = test: Induction of apoptosis in human PC3 cells assessed as early apoptotic cells at 2 uM after 48 hrs by AnnexinV-FITC/propidium iodide staining-based flow cytometric analysis (reference value: 0.3%); type: functional
PC-3 [13] = test: Induction of apoptosis in human PC3 cells assessed as formation of apoptotic bodies at 0.5 to 2 uM after 48 hrs by Hoechst 33258 staining-based fluorescence microscopic analysis; type: functional, cell-based
Summary of the method: (§3)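 PC-3 cells, 3×10^5/well, grown 48 h, then treated with compound at varying concentrations 48 h. Methanol-fixed ~20 min, stained with 5 ug/mL Hoechst-33258 in PBS with 0.5% Triton X-100 in dark ≥30 min; nuclear condensation/fragmentation scored by UV fluorescence microscopy.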

PC-3 [14] = test: Induction of apoptosis in human PC3 cells assessed as cell rounding at 0.5 to 2 uM after 48 hrs by Hoechst 33258 staining-based fluorescence microscopic analysis; type: functional; summary of the method: as §3
PC-3 [15] = test: Induction of apoptosis in human PC3 cells assessed as viable cells at 0.5 uM after 48 hrs by AnnexinV-FITC/propidium iodide staining-based flow cytometric analysis (reference value: 99.1%); type: functional; conditions: PC-3, 48 h, read-out: Activity
PC-3 [16] = test: Induction of apoptosis in human PC3 cells assessed as late apoptotic cells at 0.5 uM after 48 hrs by AnnexinV-FITC/propidium iodide staining-based flow cytometric analysis (reference value: 0.1%); type: functional
PC-3 [17] = test: Induction of apoptosis in human PC3 cells assessed as viable cells at 2 uM after 48 hrs by AnnexinV-FITC/propidium iodide staining-based flow cytometric analysis (reference value: 99.1%); type: functional; conditions: PC-3, 48 h, read-out: Activity
PC-3 [18] = test: Antimigratory activity in human PC3 cells assessed as increase in E-cadherin at 0.5 to 2 uM after 48 hrs by Western blot analysis; type: functional, cell-based; summary of the method: as §2
PC-3 [19] = test: Induction of apoptosis in human PC3 cells assessed as late apoptotic cells at 1 uM after 48 hrs by AnnexinV-FITC/propidium iodide staining-based flow cytometric analysis (reference value: 0.1%); type: functional
PC-3 [20] = test: Cell cycle arrest in human PC3 cells assessed as accumulation of cells at G1 phase at 1 uM after 48 hrs by RNase/propidium iodide staining-based flow cytometric analysis (reference value: 61.95%); type: functional
PC-3 [21] = test: Antimigratory activity in human PC3 cells after 24 hrs by transwell assay
PC-3 [22] = test: Cell cycle arrest in human PC3 cells assessed as accumulation of cells at G1 phase at 2 uM after 48 hrs by RNase/propidium iodide staining-based flow cytometric analysis (reference value: 61.95%); type: functional
PC-3 [23] = test: Induction of apoptosis in human PC3 cells after 48 hrs by AnnexinV-FITC/propidium iodide staining-based flow cytometric analysis; type: functional, cell-based
PC-3 [24] = test: Induction of apoptosis in human PC3 cells assessed as increase in caspase-9 activation after 48 hrs by Western blot analysis; type: functional, cell-based; summary of the method: as §2
PC-3 [25] = test: Induction of apoptosis in human PC3 cells assessed as necrotic cells at 2 uM after 48 hrs by AnnexinV-FITC/propidium iodide staining-based flow cytometric analysis (reference value: 0.5%); type: functional
PC-3 [26] = test: Induction of apoptosis in human PC3 cells assessed as early apoptotic cells at 0.5 uM after 48 hrs by AnnexinV-FITC/propidium iodide staining-based flow cytometric analysis (reference value: 0.3%); type: functional
PC-3 [27] = test: Antimigratory activity in human PC3 cells assessed as increase in occludin at 0.5 to 2 uM after 48 hrs by Western blot analysis; type: functional, cell-based; summary of the method: as §2
PC-3 [28] = test: Cell cycle arrest in human PC3 cells assessed as accumulation of cells at G2 phase at 2 uM after 48 hrs by RNase/propidium iodide staining-based flow cytometric analysis (reference value: 7.17%); type: functional
PC-3 [29] = test: Cell cycle arrest in human PC3 cells assessed as accumulation of cells at S phase at 1 uM after 48 hrs by RNase/propidium iodide staining-based flow cytometric analysis (reference value: 30.89%); type: functional
PC-3 [30] = test: Induction of apoptosis in human PC3 cells assessed as chromatin shrinkage at 0.5 to 2 uM after 48 hrs by Hoechst 33258 staining-based fluorescence microscopic analysis; type: functional, cell-based; summary of the method: as §3
PC-3 [31] = test: Induction of apoptosis in human PC3 cells assessed as increase in cleaved PARP after 48 hrs by Western blot analysis; type: functional, cell-based; summary of the method: as §2
PC-3 [32] = test: Antimigratory activity in human PC3 cells after 48 hrs by wound-healing assay; type: functional, cell-based
Summary of the method: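 PC-3 cells seeded at 3×10^5/well, grown to 80–90% confluence, monolayer scratched with pipette tip, washed, then exposed to compound (0, 0.5, 1.0, 2.0 μM) for 48 h. Wound photographed by inverted microscopy. At least three experiments.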

PC-3 [33] = test: Cell cycle arrest in human PC3 cells assessed as accumulation of cells at G1 phase at 0.5 uM after 48 hrs by RNase/propidium iodide staining-based flow cytometric analysis (reference value: 61.95%); type: functional
PC-3 [34] = test: Antimigratory activity in human PC3 cells assessed as decrease in vimentin at 0.5 to 2 uM after 48 hrs by Western blot analysis; type: functional, cell-based; summary of the method: as §2
PC-3 [35] = test: Induction of apoptosis in human PC3 cells assessed as early apoptotic cells at 1 uM after 48 hrs by AnnexinV-FITC/propidium iodide staining-based flow cytometric analysis (reference value: 0.3%); type: functional
PC-3 [36] = test: Cell cycle arrest in human PC3 cells assessed as accumulation of cells at S phase at 0.5 uM after 48 hrs by RNase/propidium iodide staining-based flow cytometric analysis (reference value: 30.89%); type: functional
PC-3 [37] = test: Cell cycle arrest in human PC3 cells assessed as accumulation of cells at G2 phase at 1 uM after 48 hrs by RNase/propidium iodide staining-based flow cytometric analysis (reference value: 7.17%); type: functional

Structure (SMILES): CCOc1cc(-c2cccnc2)cc([C@H]2CC[C@H]3[C@@H]4CC=C5C[C@@H](OC(C)=O)CC[C@]5(C)[C@H]4CC[C@]23C)n1
- pIC50 (LNCaP): 4.55
- pIC50 (MGC-803): < 4.49
- pIC50 (ECa-109 cell line): < 4.49
- pIC50 (GES1): < 4.49
- pIC50 (PC-3 [1]): 5.16

Structure (SMILES): CCOc1cc(-c2cccnc2)cc([C@H]2CC[C@H]3[C@@H]4CC=C5C[C@@H](O)CC[C@]5(C)[C@H]4CC[C@]23C)n1
- Activity (PC-3 [2]): 10.92%
- viability at 1 µM (PC-3 [3]): 76.7%
- Activity (PC-3 [4]): 14.9%
- Activity (PC-3 [5]): 2.5%
- Activity (PC-3 [6]): 35.77%
- Activity (PC-3 [7]): Dose-dependent effect
- pIC50 (LNCaP): 5.07
- Activity (PC-3 [8]): Dose-dependent effect
- Activity (PC-3 [9]): Active
- inhibition (PC-3 [10]): Active
- Activity (PC-3 [11]): 0.5%
- pIC50 (MGC-803): 5.56
- Activity (PC-3 [12]): 7.3%
- Activity (PC-3 [13]): Active
- Activity (PC-3 [14]): Active
- viability at 0.5 µM (PC-3 [15]): 86.2%
- Activity (PC-3 [16]): 2.6%
- viability at 2 µM (PC-3 [17]): 73.3%
- Activity (PC-3 [18]): Active
- Activity (PC-3 [19]): 11.7%
- pIC50 (ECa-109 cell line): 5.27
- Activity (PC-3 [20]): 55.44%
- Activity (PC-3 [21]): Dose-dependent effect
- Activity (PC-3 [22]): 53.36%
- Activity (PC-3 [23]): Dose-dependent effect
- Activity (PC-3 [24]): Dose-dependent effect
- pIC50 (GES1): 5.11
- Activity (PC-3 [25]): 4.6%
- Activity (PC-3 [26]): 10.7%
- Activity (PC-3 [27]): Active
- Activity (PC-3 [28]): 10.87%
- Activity (PC-3 [29]): 33.48%
- Activity (PC-3 [30]): Active
- Activity (PC-3 [31]): Dose-dependent effect
- Activity (PC-3 [32]): Dose-dependent effect
- Activity (PC-3 [33]): 55.52%
- pIC50 (PC-3 [1]): 5.81
- Activity (PC-3 [34]): Active
- Activity (PC-3 [35]): 9.1%
- Activity (PC-3 [36]): 33.56%
- Activity (PC-3 [37]): 11.09%

Structure (SMILES): C[C@]12CC[C@H](O)CC1=CC[C@@H]1[C@@H]2CC[C@]2(C)C(c3cccnc3)=CC[C@@H]12 [ABIRATERONE]
- pIC50 (LNCaP): 5.48
- pIC50 (MGC-803): 5.11
- pIC50 (ECa-109 cell line): < 4.49
- pIC50 (GES1): 4.88
- pIC50 (PC-3 [1]): 5.23

Structure (SMILES): CCOc1cc(-c2ccccc2)cc([C@H]2CC[C@H]3[C@@H]4CC=C5C[C@@H](O)CC[C@]5(C)[C@H]4CC[C@]23C)n1
- pIC50 (MGC-803): < 4.49
- pIC50 (ECa-109 cell line): < 4.49
- pIC50 (GES1): < 4.49
- pIC50 (PC-3 [1]): 4.51

Structure (SMILES): CCOc1nc([C@H]2CC[C@H]3[C@@H]4CC=C5C[C@@H](O)CC[C@]5(C)[C@H]4CC[C@]23C)cc(-c2cccnc2)c1C#N
- pIC50 (LNCaP): 5.29
- pIC50 (MGC-803): 4.83
- pIC50 (ECa-109 cell line): 5.55
- pIC50 (GES1): < 4.49
- pIC50 (PC-3 [1]): 5.23
